Experimental data published in ChEMBL document CHEMBL3593187, “Modified quaternary ammonium salts as potential antimalarial agents” (Bioorg Med Chem, 2015).

Columns and labels:
[1] = Selectivity index, ratio of IC50 for HMEC1 to IC50 for chloroquine-sensitive Plasmodium falciparum D10
Summary of the method: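 Ratio of HMEC-1 IC50 (72 h MTT) to D10 IC50. […] Serial dilutions (final DMSO ≤1%), 72 h at 37 °C under 1% O2/5% CO2/94% N2. Growth read as pLDH activity (OD650). Mean of ≥3 experiments in duplicate.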

Plasmodium falciparum [2] = experiment: Resistance index, ratio of IC50 for chloroquine-resistant Plasmodium falciparum W2 to IC50 for chloroquine-sensitive Plasmodium falciparum D10; assay type: functional
Summary of the method: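 Resistance index is the IC50 against W2 divided by the IC50 against D10. Each IC50 came from a 72 h pLDH growth assay (OD650) on asynchronous cultures at 1% haematocrit and 37 °C, with ≥3 independent experiments in duplicate.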

[3] = Cytotoxicity against HMEC1 assessed as inhibition of cell proliferation after 72 hrs by MTT assay; conditions: Homo sapiens, HMEC-1, 72 h
Summary of the method: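 HMEC-1 cells grown in MCDB 131 with 10% fetal calf serum, 10 ng/mL EGF, hydrocortisone, 2 mM glutamine and 20 mM Hepes. Serial compound dilutions, 72 h at 37 °C in 5% CO2, then MTT for 3 h. Formazan dissolved in SDS/DMF lysing buffer (pH 4.7), read at 550 nm (ref 650 nm). IC50 from triplicates, at least three runs.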

[4] = Selectivity index, ratio of IC50 for HMEC1 to IC50 for chloroquine-resistant Plasmodium falciparum W2
Summary of the method: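 Selectivity index is the IC50 on HMEC-1 divided by the IC50 on W2. HMEC-1 cells were grown in MCDB 131 with 10% FCS, EGF, hydrocortisone and Hepes, then given serial dilutions for 72 h at 37 °C in 5% CO2. MTT was added for 3 h, formazan was dissolved in SDS/DMF lysis buffer at pH 4.7, and absorbance was read at 550/650 nm. Each test was run in triplicate at least three times.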

Plasmodium falciparum [5] = experiment: Antiplasmodial activity against chloroquine-sensitive Plasmodium falciparum D10 assessed as inhibition of parasite growth after 72 hrs by parasite lactate dehydrogenase assay; assay type: functional, organism-based; conditions: D10, 72 h
Summary of the method: (§1)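 Asynchronous P. falciparum cultures (parasitaemia 1–1.5%, 1% final haematocrit, human type A-positive erythrocytes) in RPMI 1640 with 1% AlbuMaxII, 0.01% hypoxanthine, 20 mM Hepes and 2 mM glutamine. Cultures were exposed to serial dilutions (10 mg/mL stocks in water or DMSO) for 72 h at 37 °C under 1% O2/5% CO2/94% N2. Growth was read as pLDH activity (OD650), and IC50 is the mean ± SD of ≥3 independent experiments in duplicate.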

Plasmodium falciparum [6] = experiment: Antiplasmodial activity against chloroquine-resistant Plasmodium falciparum W2 assessed as inhibition of parasite growth after 72 hrs by parasite lactate dehydrogenase assay; assay type: functional, organism-based; conditions: W2, 72 h; summary of the method: as §1

SMILES | Ratio IC50 [1] | Ratio IC50 (Plasmodium falciparum [2]) | IC50 [3] [nM] | Ratio IC50 [4] | IC50 (Plasmodium falciparum [5]) [nM] | IC50 (Plasmodium falciparum [6]) [nM]
C/C=C/C=C/C=C/C[N+](C)(C)CCCCCCCCCCCCCCCCCC.[I-] | 14 | 1.3 | 16700 | 10 | 1150 | 1530
C/C=C/C=C/C=C/C[N+](C)(CCCCCCCCCCCCC)Cc1ccccc1.[I-] (centres undefined) | 24 | 0.6 | 21200 | 41 | 870 | 520
C/C=C/C=C/C=C/C(=O)O |  |  |  |  | > 28400 | > 28400
C/C=C/C=C/C=C/C[N+](C)(CCCCCCCCCCCCCCCC)Cc1ccccc1 (centres undefined) |  |  | 5990 |  | > 8640 | > 8640
C/C=C/C=C/C=C/C[N+](C)(C)CCCCCCCCCCCCCC.[I-] | 36 | 2.5 | 7890 | 14 | 210 | 530
C/C=C/C=C/C=C/C[N+](C)(CCCCCCCCCCCC)Cc1ccccc1.[I-] (centres undefined) | 23 | 1.2 | 5900 | 18 | 250 | 330
C/C=C/C=C/C=C/C[N+](C)(CCCCCCCCCCCCCCCCCC)Cc1ccccc1.[I-] (centres undefined) | 15 | 1.3 | 7020 | 11 | 450 | 610
CCN(CC)CCCC(C)Nc1ccnc2cc(Cl)ccc12 (centres undefined) [CHLOROQUINE] |  |  | > 20000 |  |  | 
CCCCCCCCCCCC[N+](C)(C)CCCCCCCC.[Br-] | 44 | 2.5 | 8690 | 18 | 190 | 480
C/C=C/C=C/C=C/C[N+](C)(C)CCCCCCCCCCCCCCCC.[I-] | 11 | 1.5 | 7070 | 7 | 620 | 950
C/C=C/C=C/C=C/C[N+](C)(CCCCCCCCCCCCCC)Cc1ccccc1.[I-] (centres undefined) | 102 | 1.4 | 23000 | 75 | 220 | 310
C/C=C/C=C/C=C/C[N+](C)(C)CCCCCCCCCCCC.[I-] |  | 1.1 | > 20000 |  | 4280 | 4710
C/C=C/C=C/C=C/C[N+](C)(C)CCCCCCCCCCCCC.[I-] | 15 | 1.7 | 5630 | 8 | 360 | 630
